Assay [1] is described as follows: Her2 expression decrease, cell viability multiplex – SKBR3 breast tumor cells, AlphaScreen, ATP viability, primary screen (AID 461;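 active means Her2 level under about 52% in both replicate screens, with viability over 70% of control, limit read from the data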;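 on Her2 level: lower value means less Her2 protein in the cells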;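 on viability: percent of carrier control wells set as 100% viability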). As to conditions: SKBR3 Her2 protein level, 18-24 h, measured here: SKBR3 viability, ATP luminescence, at 10 µM. A general note: Bead proximity is the source of the signal in Alpha formats.
Assay [2] has as its target Receptor tyrosine-protein kinase erbB-2 (Homo sapiens) (UniProt P04626). The assay is described as above. As to conditions: 18-24 h, at 10 µM, stronger effect = lower value.
Assay [3] in a line: reduced viability of SK-BR-3 breast cancer cells – cell-based, 24 h, human, pilot screen (AID 572;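 active means viability at or below 10% of carrier control in both of two separate runs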;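 further: compound exposure lasted between 18 and 24 h rather than exactly 24 h; 100% = carrier-treated control wells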). As to conditions: SK-BR-3 viability, CellTiter-Glo luminescence, at 10 µM, stronger effect = lower value. Background: Cellular ATP, detected with luciferase, serves as a proxy for viable cell number.
Assay [4] is described as follows: HUVEC growth inhibition – cell-based, human, primary screen (AID 575;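 active means viability at or below 30% in both replicate assays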;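 further: 100% = median of untreated cell wells with 0.1% DMSO on each plate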). As to conditions: HUVEC proliferation, CellTiter-Glo luminescence, 72 h; at 10 µM; stronger effect = lower value. In outline: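 Assay system: primary human umbilical vein endothelial cells / Buffer or medium: endothelial basal medium with 2% FBS plus growth supplements / Compound dosing: one dose, 10 µM final, 0.1% DMSO / Timing: 72 h treatment at 37 °C / Signal: CTG luminescence / Benchmarks: 32 DMSO-only cell-control wells (high), 32 MePR drug-control wells (low) per plate / Plate: collagen-coated 384-well format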

Assay [5] can be described thus: H69AR cell proliferation blockers – human, duplicate replicates, primary screen (AID 580;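 active means viability at or under a set limit in both replicates, limit being median viability minus 3 SD, cut at about 48% in these data, passing the limit was not always enough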;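 further: 100% = mean luminescence of untreated wells and 0% = no signal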). As to conditions: H69AR lung tumor cells viability, ATP luminescence, 72 h; at 10 µM; stronger effect = lower value.
A short description of assay [6]: MRP1 drug-resistance reversers in H69AR cells – cell-based, doxorubicin co-treatment, pilot screen (AID 601). As to conditions: CellTiter-Glo, 72 h, at 10 µM; for differential viability (reversal): stronger effect = higher value.
A short description of assay [7]: yeast transport mutant growth inhibition pilot in 384-well plates, post-Golgi transport modulator project (AID 636; in the data active means inhibition above about 31%). As to conditions: absorbance 615 nm, about 18 h, stronger effect = higher value.
Assay [8] can be described thus: growth suppression of yeast trafficking mutant, preliminary HTS, modulators of trafficking downstream of Golgi apparatus project, 1536-format plate, OD 615 nm (AID 637; in the data active means inhibition above about 30%). As to conditions: yeast transport mutant growth, absorbance 615 nm, 18 h; stronger effect = higher value.
Setting [9] is: H69AR cells + 2 uM doxorubicin, measured here: viability with 2 uM doxorubicin, stronger effect = lower value.
The mark [10] stands for this setting: H69AR cells, compound alone cytotoxicity.

Molecules are shown by their SMILES. Active and inactive are the calls of the source.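 How the source made its calls, unless noted: active means viability loss from added drug above about 55%, and viability with drug at most 40%, in both replicates (limit read from the data, passing the limit was not always enough); inconclusive means both conditions met in only one replicate; inactive means neither replicate meets both conditions.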

Broadly, the viability is a read-out of living cells in per cent, often relative to untreated cells. A word on the inhibition: it is the drop in the measured response relative to a control, in per cent.

Receptor tyrosine-protein kinase erbB-2 (Homo sapiens), sequence (P04626 whole entry, looked up): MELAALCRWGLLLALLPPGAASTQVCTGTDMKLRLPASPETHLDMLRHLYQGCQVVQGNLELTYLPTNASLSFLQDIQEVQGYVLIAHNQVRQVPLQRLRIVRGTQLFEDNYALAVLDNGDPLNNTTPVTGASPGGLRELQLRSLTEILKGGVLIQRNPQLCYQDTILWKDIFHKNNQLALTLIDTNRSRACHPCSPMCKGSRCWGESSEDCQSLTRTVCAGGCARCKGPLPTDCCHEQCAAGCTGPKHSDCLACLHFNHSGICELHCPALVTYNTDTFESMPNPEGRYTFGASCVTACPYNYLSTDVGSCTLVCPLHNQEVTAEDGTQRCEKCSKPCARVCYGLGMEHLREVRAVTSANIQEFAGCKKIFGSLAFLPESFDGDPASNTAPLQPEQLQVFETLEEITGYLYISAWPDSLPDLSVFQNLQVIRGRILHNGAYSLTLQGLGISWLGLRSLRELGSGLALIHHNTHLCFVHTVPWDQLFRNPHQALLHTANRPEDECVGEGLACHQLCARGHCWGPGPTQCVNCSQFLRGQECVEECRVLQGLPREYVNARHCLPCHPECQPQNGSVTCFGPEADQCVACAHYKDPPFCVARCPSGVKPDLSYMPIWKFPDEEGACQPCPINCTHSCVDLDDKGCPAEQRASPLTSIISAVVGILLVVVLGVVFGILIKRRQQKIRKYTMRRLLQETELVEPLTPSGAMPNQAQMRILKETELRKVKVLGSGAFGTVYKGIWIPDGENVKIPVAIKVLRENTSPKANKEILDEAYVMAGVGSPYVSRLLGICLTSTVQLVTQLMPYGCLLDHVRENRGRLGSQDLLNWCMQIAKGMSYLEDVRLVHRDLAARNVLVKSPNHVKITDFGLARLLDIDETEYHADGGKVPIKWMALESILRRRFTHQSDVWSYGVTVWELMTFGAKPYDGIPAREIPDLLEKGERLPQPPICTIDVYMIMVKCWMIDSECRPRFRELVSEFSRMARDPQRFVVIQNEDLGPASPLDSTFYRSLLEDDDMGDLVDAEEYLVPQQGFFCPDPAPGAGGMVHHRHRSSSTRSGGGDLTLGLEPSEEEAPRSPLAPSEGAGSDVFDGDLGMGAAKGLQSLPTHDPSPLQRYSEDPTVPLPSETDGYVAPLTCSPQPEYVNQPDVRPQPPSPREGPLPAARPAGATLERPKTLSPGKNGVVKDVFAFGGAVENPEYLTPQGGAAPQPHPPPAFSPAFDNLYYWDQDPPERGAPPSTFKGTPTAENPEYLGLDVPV

Regarding `CCN(Cc1cc2ccccc2[nH]c1=O)S(=O)(=O)c1ccccc1`, the viability was 110% in assay [1]; 110% (inactive) in assay [3]; 98.4% (inactive) in assay [4]; 87.1% (inactive) in assay [5]; 99.8% in assay [6] (setting [9]); 87.1% in assay [6] (setting [10]). For the same compound, in assay [2], the Her2 level was 112% (inactive). Besides, the differential viability (reversal) in assay [6] (H69AR cells + 2 uM doxorubicin) was -12.7% (inactive). In addition, the inhibition in assay [7] is -4.59% (inactive); in assay [8], -2.38% (inactive).

For `Cc1ccc2c(Cl)cc(Cl)c(OCc3c(C)noc3C)c2n1`, the viability in assay [1] is 102%; in assay [3], 102% (inactive); in assay [4], 84.7% (inactive); in assay [5], 84.9% (inactive); in assay [6] (setting [9]) it was 85.1%; in assay [6] (setting [10]), 84.9%. The Her2 level in assay [2] was 99.5% (inactive). Further, the differential viability (reversal) in assay [6] (H69AR cells + 2 uM doxorubicin) is -0.21% (inactive). Also, the inhibition in assay [7] was 6.08% (inactive); in assay [8], 13.3% (inactive).

`CCN(CCNC(=O)CS(=O)(=O)Cc1nc(-c2cccc(OC)c2)oc1C)c1ccccc1`: the viability in assay [1] was 97.5%; in assay [3] it was 97.5% (inactive); in assay [4], 78.4% (inactive); in assay [5], 99% (inactive); in assay [6] (setting [9]), 110%; in assay [6] (setting [10]), 99%. The Her2 level in assay [2] is 105% (inactive). In addition, the differential viability (reversal) in assay [6] (H69AR cells + 2 uM doxorubicin) is -10.6% (inactive). Further, the inhibition in assay [7] is -6.67% (inactive); in assay [8] it was -0.48% (inactive).

As to `COc1ccccc1NC(=O)N1CCCC1C(=O)NC1CCCCC1` (stereo not given), the viability in assay [1] was 104%; in assay [3], 104% (inactive); in assay [4], 101% (inactive); in assay [5], 80.1% (inactive); in assay [6] (setting [9]), 84.7%; in assay [6] (setting [10]), 80.1%. For the same compound, the Her2 level in assay [2] was 91.5% (inactive). In addition, the differential viability (reversal) in assay [6] (H69AR cells + 2 uM doxorubicin) is -4.57% (inactive). Also, the inhibition in assay [7] is -9.32% (inactive); in assay [8] it was -2.5% (inactive).

Regarding `Cc1cc(NC(=O)CCC(=O)N(CC(=O)NC2CCCC2)Cc2ccc(F)cc2)no1`, the viability in assay [1] is 101%; in assay [3], 101% (inactive); in assay [4] it was 88.9% (inactive); in assay [5], 95.6% (inactive); in assay [6] (setting [9]), 82.7%; in assay [6] (setting [10]) it was 95.6%. Further, the Her2 level in assay [2] is 94% (inactive). For the same compound, in assay [6] (H69AR cells + 2 uM doxorubicin), the differential viability (reversal) is 12.9% (inactive). For the same compound, the inhibition is -5.87% (inactive) in assay [7] and -5.08% (inactive) in assay [8].

For the compound `CC1CCc2cc(F)cc3c(O)c(C(=O)NCC4CCCO4)c(=O)n1c23` (stereo not given), the viability in assay [1] was 93.5%; in assay [3] it was 93.5% (inactive); in assay [4], 80.8% (inactive); in assay [5], 85.6% (inactive); in assay [6] (setting [9]), 94.2%; in assay [6] (setting [10]), 85.6%. Further, in assay [2], the Her2 level is 94% (inactive). Further, the differential viability (reversal) in assay [6] (H69AR cells + 2 uM doxorubicin) is -8.57% (inactive). Also, the inhibition in assay [7] was 0.66% (inactive); in assay [8], -9.84% (inactive).

Regarding `COC(=O)c1cccc(S(=O)(=O)N2CCN(c3nc4ccccc4s3)CC2)c1`, the viability in assay [1] was 83%; in assay [3], 83% (inactive); in assay [4] it was 87.8% (inactive); in assay [5], 81% (inactive); in assay [6] (setting [9]), 72.3%; in assay [6] (setting [10]), 81%. In addition, the Her2 level in assay [2] was 92.5% (inactive). For the same compound, the differential viability (reversal) in assay [6] (H69AR cells + 2 uM doxorubicin) is 8.71% (inactive). The inhibition in assay [7] was 0.67% (inactive); in assay [8] it was -2.42% (inactive).

In the case of `CC(NC(=O)COc1ccccc1)C(=O)NC1=NCCS1` (stereo not given), the viability is 89% in assay [1]; 89% (inactive) in assay [3]; 88.8% (inactive) in assay [4]; 94.4% (inactive) in assay [5]; 90.8% in assay [6] (setting [9]); 94.4% in assay [6] (setting [10]). The Her2 level in assay [2] is 124% (inactive). Moreover, the differential viability (reversal) in assay [6] (H69AR cells + 2 uM doxorubicin) was 3.6% (inactive). Further, the inhibition in assay [7] was -4.36% (inactive); in assay [8] it was -11.8% (inactive).

In the case of `Cc1cc(-c2ccccc2)c2c3c(cn2n1)c(=O)n(C)c(=O)n3C`, the viability in assay [1] is 108%; in assay [3], 108% (inactive); in assay [4] it was 84.3% (inactive); in assay [5], 75.6% (inactive); in assay [6] (setting [9]), 76.1%; in assay [6] (setting [10]), 75.6%. Further, in assay [2], the Her2 level is 83% (inactive). For the same compound, the differential viability (reversal) in assay [6] (H69AR cells + 2 uM doxorubicin) was -0.565% (inactive). In addition, the inhibition was -2.37% (inactive) in assay [7] and 0.33% (inactive) in assay [8].

Take `CSCCC(C(=O)Nc1ccc2c(c1)OCO2)N1C(=O)c2ccccc2C1=O` (stereo not given): the viability in assay [1] is 91%; in assay [3] it was 91% (inactive); in assay [4] it was 88.1% (inactive); in assay [5], 96.4% (inactive); in assay [6] (setting [9]), 92%; in assay [6] (setting [10]), 96.4%. Moreover, in assay [2], the Her2 level is 79% (inactive). Besides, the differential viability (reversal) in assay [6] (H69AR cells + 2 uM doxorubicin) is 4.44% (inactive). Moreover, the figures for the inhibition in assay [7] and in assay [8] were -1.3% (inactive) and -1.43% (inactive), respectively.

`CC1(C)CNC(=O)CC(C)(C)N1O`: the viability in assay [1] is 90%; in assay [3], 90% (inactive); in assay [4], 101% (inactive); in assay [5], 95.6% (inactive); in assay [6] (setting [9]), 92.6%; in assay [6] (setting [10]) it was 95.6%. Further, in assay [2], the Her2 level is 129% (inactive). In assay [6] (H69AR cells + 2 uM doxorubicin), the differential viability (reversal) is 3.01% (inactive). The inhibition in assay [7] is -1.43% (inactive); in assay [8] it was 0% (inactive).

For `CCOc1ccc(S(=O)(=O)n2nc(C)cc2C)c2ccccc12`, the viability in assay [1] was 83.5%; in assay [3] it was 83.5% (inactive); in assay [4], 71.2% (inactive); in assay [5], 79.7% (inactive); in assay [6] (setting [9]) it was 77.6%; in assay [6] (setting [10]), 79.7%. In addition, the Her2 level in assay [2] was 89.5% (inactive). Moreover, the differential viability (reversal) in assay [6] (H69AR cells + 2 uM doxorubicin) was 2.17% (inactive). The inhibition in assay [7] was -1.03% (inactive); in assay [8], 2% (inactive).

`CC(C)(C)NC(=O)C(c1ccco1)N(C(=O)Cn1nnc(-c2ccc(F)cc2)n1)c1ccccc1F` (stereo not given): the viability in assay [1] is 99%; in assay [3], 99% (inactive); in assay [4], 96% (inactive); in assay [5] it was 99.3% (inactive); in assay [6] (setting [9]), 110%; in assay [6] (setting [10]), 99.3%. For the same compound, in assay [2], the Her2 level is 84% (inactive). Also, the differential viability (reversal) in assay [6] (H69AR cells + 2 uM doxorubicin) is -11% (inactive). Also, the inhibition in assay [7] was -5.54% (inactive); in assay [8], 21.8% (inactive).

On to `O=C(c1ccco1)N1CCN(C(=O)c2cc3c(s2)-c2ccccc2OC3)CC1`, for which the viability in assay [1] was 91%; in assay [3], 91% (inactive); in assay [4] it was 107% (inactive); in assay [5], 97% (inactive); in assay [6] (setting [9]) it was 94.2%; in assay [6] (setting [10]), 97%. Also, in assay [2], the Her2 level was 113% (inactive). Further, the differential viability (reversal) in assay [6] (H69AR cells + 2 uM doxorubicin) is 2.87% (inactive). The inhibition in assay [7] is 0.13% (inactive); in assay [8] it was -1.64% (inactive).

For `O=C(Nc1nccs1)NC(C(F)(F)F)C(F)(F)F`, the viability in assay [1] was 104%; in assay [3], 104% (inactive); in assay [4], 93% (inactive); in assay [5], 95.1% (inactive); in assay [6] (setting [9]), 95.1%; in assay [6] (setting [10]), 95.1%. Moreover, in assay [2], the Her2 level was 87.5% (inactive). In assay [6] (H69AR cells + 2 uM doxorubicin), the differential viability (reversal) was -0.09% (inactive). In addition, the inhibition in assay [7] was -6.44% (inactive); in assay [8] it was -0.16% (inactive).

On to `O=C(Nc1cccc(F)c1)c1cccc(S(=O)(=O)N2CCOCC2)c1`, for which the viability in assay [1] is 107%; in assay [3], 107% (inactive); in assay [4], 92.8% (inactive); in assay [5], 91.6% (inactive); in assay [6] (setting [9]), 91%; in assay [6] (setting [10]) it was 91.6%. The Her2 level in assay [2] is 87% (inactive). Also, in assay [6] (H69AR cells + 2 uM doxorubicin), the differential viability (reversal) was 0.615% (inactive). Moreover, the inhibition in assay [7] was -6.71% (inactive); in assay [8] it was -5.71% (inactive).

The values are drawn from PubChem BioAssay.
